According to ChEMBL document CHEMBL1240409, “Design, synthesis and evaluation of (E)-alpha-benzylthio chalcones as novel inhibitors of BCR-ABL kinase” (Bioorg Med Chem, 2010):

Legend:
K562 = assay: Growth inhibition of human K562 cells expressing p210Bcr/Abl after 96 hrs by trypan blue exclusion assay; format: functional, cell-based; details: K562, 96 h
Method in brief: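 K562 cells were kept in RPMI with 10% FBS and penicillin–streptomycin at 37 °C under 5% CO2. Cells were seeded at 1 × 10^5 cells/mL with a range of compound concentrations, using DMSO as the negative control. After 96 h, viability was counted by Trypan blue exclusion and expressed as percent of DMSO control to derive GI50.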

[1] = Aqueous solubility of the compound; format: physicochemical; details: buffer
Bcr/Abl fusion protein = Bcr/Abl fusion protein (Homo sapiens, UniProt P00519); assay: Inhibition of BCR/ABL p210 autophosphorylation in human K562 cells after 2 hrs by Western blot analysis; format: cell-based
Sequence of Bcr/Abl fusion protein (P00519 whole entry, the tested form may be a part): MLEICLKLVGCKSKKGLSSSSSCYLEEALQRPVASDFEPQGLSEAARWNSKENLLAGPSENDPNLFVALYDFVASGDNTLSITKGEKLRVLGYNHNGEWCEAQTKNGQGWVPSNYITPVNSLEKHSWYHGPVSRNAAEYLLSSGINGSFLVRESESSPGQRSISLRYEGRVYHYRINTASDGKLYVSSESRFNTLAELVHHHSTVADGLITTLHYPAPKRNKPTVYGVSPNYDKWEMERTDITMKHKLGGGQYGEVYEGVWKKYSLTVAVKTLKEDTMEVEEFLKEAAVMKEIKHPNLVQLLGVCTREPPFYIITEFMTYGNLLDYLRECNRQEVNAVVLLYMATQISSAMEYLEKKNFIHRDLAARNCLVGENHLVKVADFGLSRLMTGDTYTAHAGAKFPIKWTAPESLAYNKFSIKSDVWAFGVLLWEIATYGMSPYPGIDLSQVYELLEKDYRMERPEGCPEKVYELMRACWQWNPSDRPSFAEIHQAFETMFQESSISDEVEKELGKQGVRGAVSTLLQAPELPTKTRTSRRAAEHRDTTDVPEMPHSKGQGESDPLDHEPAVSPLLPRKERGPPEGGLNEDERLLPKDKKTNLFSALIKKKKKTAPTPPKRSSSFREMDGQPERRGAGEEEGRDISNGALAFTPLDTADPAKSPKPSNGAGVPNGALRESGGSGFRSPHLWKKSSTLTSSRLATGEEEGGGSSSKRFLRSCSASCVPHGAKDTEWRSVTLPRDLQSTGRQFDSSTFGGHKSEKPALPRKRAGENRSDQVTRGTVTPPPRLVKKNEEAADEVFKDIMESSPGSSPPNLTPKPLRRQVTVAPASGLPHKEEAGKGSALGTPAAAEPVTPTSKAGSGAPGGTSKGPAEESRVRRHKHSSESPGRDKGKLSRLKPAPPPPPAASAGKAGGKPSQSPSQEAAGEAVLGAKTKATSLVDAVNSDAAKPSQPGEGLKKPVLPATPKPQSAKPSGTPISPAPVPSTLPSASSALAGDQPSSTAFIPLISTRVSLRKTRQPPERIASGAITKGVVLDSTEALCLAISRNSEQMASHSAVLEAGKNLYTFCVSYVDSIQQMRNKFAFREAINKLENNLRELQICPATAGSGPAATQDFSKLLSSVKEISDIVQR
Sequence of Bcr/Abl fusion protein (P11274 whole entry, further chain, the tested form may be a part): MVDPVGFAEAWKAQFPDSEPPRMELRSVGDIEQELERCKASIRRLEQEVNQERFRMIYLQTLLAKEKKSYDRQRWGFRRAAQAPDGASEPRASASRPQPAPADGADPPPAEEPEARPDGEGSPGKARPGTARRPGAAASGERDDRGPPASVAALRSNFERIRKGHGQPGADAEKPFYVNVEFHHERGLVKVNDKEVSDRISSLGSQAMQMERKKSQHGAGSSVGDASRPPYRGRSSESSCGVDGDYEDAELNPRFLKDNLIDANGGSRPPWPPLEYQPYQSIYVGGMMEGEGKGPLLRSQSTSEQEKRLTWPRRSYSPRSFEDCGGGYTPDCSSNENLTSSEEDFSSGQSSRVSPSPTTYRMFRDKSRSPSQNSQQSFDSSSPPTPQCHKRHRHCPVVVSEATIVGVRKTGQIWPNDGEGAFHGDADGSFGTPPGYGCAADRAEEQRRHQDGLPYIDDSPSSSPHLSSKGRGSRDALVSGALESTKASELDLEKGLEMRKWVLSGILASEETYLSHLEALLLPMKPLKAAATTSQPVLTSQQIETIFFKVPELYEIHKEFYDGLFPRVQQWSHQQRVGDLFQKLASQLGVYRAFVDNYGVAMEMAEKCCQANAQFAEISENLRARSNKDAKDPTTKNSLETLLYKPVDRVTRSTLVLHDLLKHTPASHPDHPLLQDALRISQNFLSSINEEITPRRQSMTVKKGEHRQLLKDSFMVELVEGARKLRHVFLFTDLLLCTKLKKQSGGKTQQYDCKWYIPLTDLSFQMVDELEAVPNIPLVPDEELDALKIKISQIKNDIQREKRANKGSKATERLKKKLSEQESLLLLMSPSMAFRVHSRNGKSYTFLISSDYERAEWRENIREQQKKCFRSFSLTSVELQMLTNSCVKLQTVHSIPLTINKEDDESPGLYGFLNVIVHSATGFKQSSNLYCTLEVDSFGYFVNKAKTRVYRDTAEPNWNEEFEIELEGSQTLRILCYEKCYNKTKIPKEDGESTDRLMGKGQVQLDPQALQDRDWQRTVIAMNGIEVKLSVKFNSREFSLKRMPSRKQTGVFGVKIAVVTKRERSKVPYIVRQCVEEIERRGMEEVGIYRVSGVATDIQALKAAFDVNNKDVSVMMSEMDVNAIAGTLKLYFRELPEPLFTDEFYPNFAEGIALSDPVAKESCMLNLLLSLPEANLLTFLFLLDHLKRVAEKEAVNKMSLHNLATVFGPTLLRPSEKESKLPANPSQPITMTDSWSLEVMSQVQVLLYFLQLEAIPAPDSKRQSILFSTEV

DU-145 = assay: Growth inhibition of human DU145 cells after 96 hrs by trypan blue exclusion assay; format: functional; details: DU-145, 96 h

SMILES	IC50 (K562) [µM]	solubility [1] [µg/mL]	IC50 (Bcr/Abl fusion protein) [µM]	GI50 (K562) [µM]	GI50 (DU-145) [µM]
O=C(O)c1ccc(C(=O)/C(=C\c2cc([N+](=O)[O-])ccc2F)SCc2ccc(Br)cc2)cc1	7.5	< 1000	> 20	–	–
O=C(O)c1ccc(C(=O)/C(=C\c2ccc(F)c([N+](=O)[O-])c2)S(=O)(=O)Cc2ccc(Br)cc2)cc1	5	< 1000	> 20	–	–
O=C(O)c1ccc(C(=O)/C(=C\c2ccc(F)cc2[N+](=O)[O-])SCc2ccc(Br)cc2)cc1	20	< 1000	> 20	–	–
O=C(O)c1ccc(C(=O)/C(=C\c2ccc(F)c([N+](=O)[O-])c2)[S+]([O-])Cc2ccc(Br)cc2)cc1 (stereo not given)	75	< 1000	> 20	–	–
O=C(O)c1ccc(C(=O)/C(=C\c2ccc([N+](=O)[O-])c(F)c2)SCc2ccc(Br)cc2)cc1	5	< 1000	> 20	–	–
O=C(/C(=C\c1ccc(O)c([N+](=O)[O-])c1)SCc1ccc(Br)cc1)C1CCNC1 (stereo not given)	–	–	–	> 100	> 100
CN(C)c1ccc(/C=C(/SCc2ccc(Cl)c(Cl)c2)C(=O)c2ccc(Cl)cc2)cc1	–	–	–	50	50
Cc1cc(C)cc(/C=C(\C(=O)c2ccc(Br)cc2)S(=O)(=O)Cc2ccc(F)cc2)c1	–	–	–	10	10
O=C(/C(=C\OCc1ccccc1)S(=O)(=O)c1ccccc1Cl)c1ccc(Cl)cc1	–	–	–	1	1
O=C(/C(=C\c1ccc(O)c([N+](=O)[O-])c1)S(=O)(=O)c1ccc(I)cc1)c1ccc(I)cc1	–	–	–	25	25
COc1ccc(/C=C(\C(=O)c2ccc(Cl)cc2)S(=O)(=O)c2ccc(C)cc2)cc1O	–	–	–	1	1
Cc1ccc(CS/C(=C/c2sccc2C)C(=O)c2ccc(Cl)cc2)cc1	–	–	–	10	10
O=C(/C(=C\c1ccc(-c2ccccc2)s1)SCc1ccc(F)cc1)c1ccc(Br)cc1	–	–	–	50	> 100
CN(C)c1ccc(/C=C(/SCc2ccc(Cl)cc2)C(=O)c2ccc(C(=O)O)cc2)cc1	–	–	–	1	1
COc1ccccc1/C=C(\C(=O)c1ccc(Cl)cc1)S(=O)(=O)Cc1ccc(Cl)c(Cl)c1	–	–	–	1	1
O=C(/C(=C\c1csc([N+](=O)[O-])c1)S(=O)(=O)c1ccc(Br)cc1)c1ccc(Br)cc1	–	–	–	1	1
COc1cc(/C=C(/SCc2ccc(Br)cc2)C(=O)c2ccc(Br)cc2)cc([N+](=O)[O-])c1O	–	–	–	25	25

SMILES	IC50 (K562) [µM]	solubility [1] [µg/mL]	IC50 (Bcr/Abl fusion protein) [µM]	GI50 (K562) [µM]	GI50 (DU-145) [µM]
O=C(/C(=C\c1ccc(O)c(Br)c1)Sc1ccc(Br)cc1)c1c(F)c(F)c(F)c(F)c1F	–	–	–	1	1
O=C(/C(=C\c1ccc(O)c([N+](=O)[O-])c1)SCc1ccc(Br)cc1)c1ccc([N+](=O)[O-])cc1	–	–	–	10	10
O=C(/C(=C\c1ccc(O)cc1)SCc1ccc(Cl)c(Cl)c1)c1ccc(Cl)cc1	–	–	–	1	1
O=C(/C(=C\c1ccccc1F)S(=O)(=O)c1ccc(Br)cc1)c1ccc(Cl)cc1	–	–	–	25	25
CN(C)c1ccc(/C=C(/SCc2ccccc2Cl)C(=O)c2ccc(Cl)cc2)cc1	–	–	–	50	> 100
COc1cc(OC)c(/C=C(\C(=O)c2ccc(Cl)cc2)S(=O)(=O)c2ccc(Br)cc2)c(OC)c1	–	–	–	> 100	> 100
Cc1ccsc1/C=C(/SCc1ccc(Cl)cc1)C(=O)c1ccc(Cl)cc1	–	–	–	50	50
Cc1ccc(CS/C(=C/c2cc([N+](=O)[O-])ccc2F)C(=O)c2ccc(Cl)cc2)cc1	–	–	–	1	1
O=C(/C(=C\c1ccc([N+](=O)[O-])c(O)c1)Sc1c(F)c(F)c(F)c(F)c1F)c1ccc(Br)cc1	–	–	–	1	10
Cc1ccc(S(=O)(=O)/C(=C/c2ccc(Br)cc2)C(=O)c2ccc(Br)cc2)cc1	–	–	–	4	10
O=C(/C(=C\c1c(O)cc(O)cc1O)S(=O)(=O)c1ccccc1Br)c1ccc(Cl)cc1	–	–	–	50	50
COc1cc(OC)c(C=C(C(=O)c2ccc(Cl)cc2)S(=O)(=O)Cc2ccccc2Cl)c(OC)c1	–	–	–	25	> 100
O=C(/C(=C\c1ccc(O)c([N+](=O)[O-])c1)SCc1ccc(Br)cc1)c1ccc(Br)cc1	–	–	–	10	10
O=C(/C(=C\c1ccc(OCc2ccccc2)cc1)SCc1ccc(Cl)cc1Cl)c1ccc(Cl)cc1	–	–	–	1	1
Cc1ccc(S(=O)(=O)/C(=C/c2ccc(O)c([N+](=O)[O-])c2)C(=O)c2ccc(Cl)cc2)cc1	–	–	–	25	25
O=C(/C(=C\c1ccccc1OCc1ccccc1)SCc1ccc(Cl)c(Cl)c1)c1ccc(Cl)cc1	–	–	–	10	10
O=C(/C(=C\c1ccc(OCc2ccccc2)cc1)S(=O)(=O)Cc1ccc(Cl)cc1)c1ccc(Cl)cc1	–	–	–	1	1

Now from value to compound:

IC50 (K562) [µM]	solubility [1] [µg/mL]	IC50 (Bcr/Abl fusion protein) [µM]	GI50 (K562) [µM]	GI50 (DU-145) [µM]	SMILES
7.5	< 1000	> 20	–	–	O=C(O)c1ccc(C(=O)/C(=C\c2ccc([N+](=O)[O-])cc2F)SCc2ccc(Br)cc2)cc1
–	–	–	1	10	COc1ccc(/C=C(\C(=O)c2ccc(Br)cc2)S(=O)(=O)c2ccc(Br)cc2)c(F)c1
–	–	–	25	25	Cc1ccc(S/C(=C/c2ccc(F)cc2C(F)(F)F)C(=O)c2ccc(Br)cc2)cc1
–	–	–	1	1	COc1ccc(S/C(=C/c2ccc(Cl)cc2Cl)C(=O)c2ccc(Br)cc2)cc1
–	–	–	1	10	Cc1ccc(S/C(=C/c2cc([N+](=O)[O-])ccc2F)C(=O)c2ccc(Cl)cc2)cc1
–	–	–	50	50	O=C(/C(=C\c1ccc(O)cc1O)SCc1ccc(Cl)cc1)c1ccc(Cl)cc1
–	–	–	1	1	O=C(/C(=C\c1ccc(OCc2ccccc2)cc1)SCc1cccc(Cl)c1)c1ccc(Br)cc1
–	–	–	10	1	Cc1ccc(S/C(=C/c2c[nH]c3ccc(Br)cc23)C(=O)c2ccc(Br)cc2)cc1
–	–	–	1	10	Cc1ccc(S/C(=C/c2ccc(Cl)cc2)C(=O)c2ccc(Cl)cc2)cc1
–	–	–	1	1	COc1ccc(/C=C(/SCc2ccc(Cl)cc2)C(=O)c2ccc(Br)cc2)cc1O
–	–	–	1	9	COc1ccccc1/C=C(/Sc1ccc(C)cc1)C(=O)c1ccc(Br)cc1
–	–	–	1	10	COc1ccccc1/C=C(/SCc1ccc(F)cc1)C(=O)c1ccc(Cl)cc1
–	–	–	1	1	COc1ccc(C(=O)/C(=C\c2ccc(Br)cc2)S(=O)(=O)c2ccc(F)cc2)cc1
–	–	–	25	50	O=C(/C(=C\c1ccc(Cl)cc1Cl)S(=O)(=O)c1ccc(Br)cc1)c1ccc(Cl)cc1
–	–	–	1	1	COc1ccc(/C=C(/SCc2ccc(F)cc2)C(=O)c2ccc(Br)cc2)cc1O
–	–	–	10	10	O=C(/C(=C\c1cc(Cl)c(O)c(Cl)c1)SCc1ccc(Br)cc1)c1ccc(Br)cc1
–	–	–	1	50	CSc1ccc(/C=C(/Sc2ccc(C)cc2)C(=O)c2ccc(Br)cc2)cc1
–	–	–	50	> 100	Cc1ccc(S/C(=C/c2ccc(N(C)C)cc2)C(=O)c2ccc(Br)cc2)cc1
